Activity calls are given as the source filed them. No cut-off for these calls is given here.
Assays:
BV-2 [1] = experiment: Inhibition of NO production in LPS-activated mouse BV2 cells at 10 uM after 24 hrs by Griess method relative to control; format: functional; conditions: for inhibition at 10 µM: BV-2, 24 h
Summary of the method: (§1)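 Murine BV-2 microglia stimulated with LPS 100 ng/mL with or without sample for 24 h; nitrite in culture medium measured by Griess reaction. Percent inhibition relative to LPS control at 10 μM, n = 3; IC50 also derived.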

BV-2 [2] = experiment: Inhibition of NO production in LPS-activated mouse BV2 cells after 24 hrs by Griess method; format: functional, cell-based; conditions: BV-2, 24 h; summary of the method: as §1
[3] = Cytotoxicity against mouse BV2 cells assessed as cell viability at 10 uM by MTT assay; format: cell-based; conditions: bv-2, 10 µM
Summary of the method: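 BV-2 microglia viability determined by MTT assay alongside the LPS (100 ng/mL) nitrite experiment.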

BV-2 [4] = experiment: Inhibition of iNOS expression in LPS-activated mouse BV2 cells at 1-10 uM after 6 hrs by Western blot; format: functional, cell-based
Summary of the method: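 BV-2 cells treated 6 h with compound (1–10 μM) during LPS (100 ng/mL) activation; protein assessed by blotting with anti-tubulin as loading control; representative of three independent experiments.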

Cn1cc(-c2ccc(O)cc2)c(=O)c2c(O)cc(O)cc21
inhibition at 10 µM (BV-2 [1]): 39.3%
IC50 (BV-2 [2]): 13.3 µM

COc1ccc(-c2c[nH]c3ccccc3c2=O)cc1
Activity (BV-2 [1]): inactive
Activity [3]: Toxic

COc1ccc(-c2cn(C)c3ccccc3c2=O)cc1
inhibition at 10 µM (BV-2 [1]): 31.9%
IC50 (BV-2 [2]): 18.8 µM

O=c1c(-c2ccc(O)cc2)c[nH]c2cc(O)cc(O)c12
inhibition at 10 µM (BV-2 [1]): 45%
IC50 (BV-2 [2]): 10.9 µM

CCn1cc(-c2ccc(OC)cc2)c(=O)c2ccccc21
inhibition at 10 µM (BV-2 [1]): 14.9%
IC50 (BV-2 [2]): 25.8 µM

COc1ccc(-c2c[nH]c3cc(OC)cc(OC)c3c2=O)cc1
inhibition at 10 µM (BV-2 [1]): 23.2%
IC50 (BV-2 [2]): 20.5 µM

CCn1cc(-c2ccc(O)cc2)c(=O)c2ccccc21
inhibition at 10 µM (BV-2 [1]): 27%
IC50 (BV-2 [2]): 18.5 µM

CCn1cc(-c2ccc(O)cc2)c(=O)c2c(O)cc(O)cc21 [AZAISOFLAVONE]
inhibition at 10 µM (BV-2 [1]): 58.1%
IC50 (BV-2 [2]): 7.83 µM
Activity (BV-2 [4]): Dose-dependent effect

COc1ccc(-c2c[nH]c3cc(OC)ccc3c2=O)cc1
Activity (BV-2 [1]): inactive
Activity [3]: Toxic

Cn1cc(-c2ccc(O)cc2)c(=O)c2ccccc21
inhibition at 10 µM (BV-2 [1]): 47.4%
IC50 (BV-2 [2]): 9.91 µM

CCn1cc(-c2ccc(OC)cc2)c(=O)c2c(OC)cc(OC)cc21
inhibition at 10 µM (BV-2 [1]): 27.3%
IC50 (BV-2 [2]): 17.6 µM

O=c1c(-c2ccc(O)cc2)c[nH]c2ccccc12
inhibition at 10 µM (BV-2 [1]): 29.5%
IC50 (BV-2 [2]): 15.6 µM
